Data: ChEMBL document CHEMBL2440065, “Identification of a novel benzoxazolone derivative as a selective, orally active 18 kDa translocator protein (TSPO) ligand” (J Med Chem, 2013)
In brackets after ≈: the same amount, converted by molar mass. Activity calls are given as the source filed them. The calls are words filed in the database; no cut-off is given here.

Assays:
[1] = Solubility of the compound at pH 2.5 by HPLC analysis; type: physicochemical; settings: buffer
In short: (§1)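 Compound (1 mg) shaken in 0.4 mL buffered solution at pH 7.4 or pH 2.5, then centrifuged; dissolved compound in the supernatant quantified by HPLC.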

[2] = species on record: Rattus norvegicus; assay: Displacement of [3H]flumazenil from Sprague-Dawley rat cerebral cortex CBR at 10 uM after 1 hr by liquid scintillation counting analysis; type: tissue-based
[3] = target: Translocator protein (Rattus norvegicus, UniProt P16257); assay: Displacement of [3H]PK11195 from Sprague-Dawley rat kidney TSPO after 1 hr by liquid scintillation counting analysis
Chain of Translocator protein (P16257 whole entry, looked up): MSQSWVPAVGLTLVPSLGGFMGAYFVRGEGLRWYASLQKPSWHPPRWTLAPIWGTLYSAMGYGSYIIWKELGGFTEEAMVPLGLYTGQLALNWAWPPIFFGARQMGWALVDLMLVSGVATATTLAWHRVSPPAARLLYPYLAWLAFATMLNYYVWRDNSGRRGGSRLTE

[4] = Metabolic stability in rat liver S9 fraction assessed as compound remaining at 1 uM after 30 mins in presence of NADPH; type: ADME, subcellular; settings: read-out: Stability
[5] = Displacement of [3H]batrachotoxin from rat brain sodium channel site 2; type: tissue-based
[6] = tested on: Rattus norvegicus; assay: Anxiolytic-like activity in Sprague-Dawley rat vogel conflict model at 3 mg/kg, po after 1 hr; type: functional, organism-based; parameters: dose 3 mg/kg
[7] = species on record: Rattus norvegicus; assay: Displacement of [3H]batrachotoxin from rat brain sodium channel site 2 at 10 uM relative to control; type: tissue-based
[8] = target: CYP2C19 (Homo sapiens, UniProt P33261); assay: Inhibition of CYP2C19 (unknown origin) at 1 uM; type: ADME
Chain of CYP2C19 (P33261 whole entry): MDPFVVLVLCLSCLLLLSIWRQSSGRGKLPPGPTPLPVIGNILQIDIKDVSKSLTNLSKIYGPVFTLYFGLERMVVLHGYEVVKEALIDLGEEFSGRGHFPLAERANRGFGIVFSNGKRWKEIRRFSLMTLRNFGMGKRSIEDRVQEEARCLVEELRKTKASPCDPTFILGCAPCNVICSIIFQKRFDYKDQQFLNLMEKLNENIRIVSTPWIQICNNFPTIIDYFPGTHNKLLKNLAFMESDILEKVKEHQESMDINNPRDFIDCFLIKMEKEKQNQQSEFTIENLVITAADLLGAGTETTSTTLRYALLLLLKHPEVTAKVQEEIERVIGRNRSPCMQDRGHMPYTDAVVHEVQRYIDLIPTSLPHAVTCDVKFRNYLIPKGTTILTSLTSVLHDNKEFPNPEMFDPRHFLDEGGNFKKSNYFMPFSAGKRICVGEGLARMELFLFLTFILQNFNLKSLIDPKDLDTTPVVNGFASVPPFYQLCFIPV

[9] = Solubility of the compound at pH 7.4 by HPLC analysis; type: physicochemical; settings: buffer; in short: as §1

SMILES	solubility [1]	inhibition [2]	Ki [3]	remaining at 0.5 h, 1 µM [4]	inhibition at 1 µM [8]	solubility [9]	IC50 [5]	Activity [6]	inhibition [7]
CN(C(=O)Cn1c(=O)oc2ccc(-c3ccccc3)cc21)c1ccccc1	1 µg/mL (≈ 2.79 µM)								
CN(C(=O)Cn1c(=O)oc2ccc(-c3ccccc3)cc21)c1cccnc1	180 µg/mL (≈ 501 µM)						> 1000 nM		
CN(C(=O)Cn1c(=O)oc2ccc(-c3ccc(OC(F)(F)F)cc3)cc21)c1cccnc1		0%						Active	108%
CN(C(=O)Cn1c(=O)oc2ccc(-c3ccc(C(F)(F)F)cc3)cc21)c1ccccc1	< 1 µg/mL					< 1 µg/mL			
COc1ccc(N(C)C(=O)Cn2c(=O)oc3ccc(-c4ccncc4)cc32)cc1	130 µg/mL (≈ 334 µM)	2%	17 nM	47%		< 1 µg/mL			

The next lines start with results.

solubility [1]	inhibition [2]	Ki [3]	remaining at 0.5 h, 1 µM [4]	inhibition at 1 µM [8]	solubility [9]	SMILES	IC50 [5]	Activity [6]	inhibition [7]
	0%	19 nM	9%			COc1ccc(N(C)C(=O)Cn2c(=O)oc3ccc(-c4cccnc4)cc32)cc1			
> 1000 µg/mL	0%	6.6 nM	35%	73%	3 µg/mL (≈ 7.02 µM)	CN(C(=O)Cn1c(=O)oc2ccc(-c3ccncc3)cc21)c1ccc(C(F)(F)F)cc1			
860 µg/mL (≈ 2300 µM)	5%	3 nM	24%	71%	2 µg/mL (≈ 5.36 µM)	CCN(C(=O)Cn1c(=O)oc2ccc(-c3ccncc3)cc21)c1ccccc1			
	21%	4.4 nM	0%			CCN(C(=O)Cn1c(=O)oc2ccc(-c3cccnc3)cc21)c1ccccc1			
